Measurements published in ChEMBL document CHEMBL1140077, “Lipid-lowering (hetero)aromatic tetrahydro-1,4-oxazine derivatives with antioxidant and squalene synthase inhibitory activity” (J Med Chem, 2008).

Key:
Rattus norvegicus [1] = experiment: Decrease in total cholesterol level in Fischer 344 rat plasma at 56 umol/kg, ip after 24 hrs; assay type: functional; parameters: scale not given: the % may be the effect or the level left
Summary of the method: (§1)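 Male Fischer-344 rats (180-220 g) made hyperlipidemic with Triton WR 1339 (200 mg/kg ip, aqueous); 1 h later compound (56 µmol/kg) in saline or saline alone given ip. Aortic blood taken at 24 h; plasma total cholesterol, LDL-C and triglycerides measured with kits in duplicate; mean of 8-10 rats per compound.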

Rattus norvegicus [2] = experiment: Decrease in triglyceride level in Fischer 344 rat plasma at 56 umol/kg, ip after 24 hrs; assay type: functional; parameters: scale not given: the % may be the effect or the level left; summary of the method: as §1
Squalene synthase = target: T1, Squalene synthase (Rattus norvegicus, UniProt Q02769); experiment: Inhibition of squalene synthase in rat liver microsome measured by conversion of [3H]FPP to squalene; assay type: microsomes
T1 sequence (Q02769 whole entry): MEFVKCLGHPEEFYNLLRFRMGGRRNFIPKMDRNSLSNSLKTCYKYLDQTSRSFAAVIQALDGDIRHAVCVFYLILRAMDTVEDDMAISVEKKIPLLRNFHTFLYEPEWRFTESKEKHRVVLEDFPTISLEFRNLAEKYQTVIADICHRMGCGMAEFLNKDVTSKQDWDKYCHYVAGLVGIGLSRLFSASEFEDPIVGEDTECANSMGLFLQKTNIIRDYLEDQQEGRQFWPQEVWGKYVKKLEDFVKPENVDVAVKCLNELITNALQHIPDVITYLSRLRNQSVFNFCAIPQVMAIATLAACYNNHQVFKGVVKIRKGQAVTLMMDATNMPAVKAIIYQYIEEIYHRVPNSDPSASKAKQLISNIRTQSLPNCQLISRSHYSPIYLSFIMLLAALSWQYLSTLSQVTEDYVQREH
Summary of the method: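 Rat liver microsomes (18 µg protein/mL) in 50 mM phosphate pH 7.4 with 10 mM MgCl2, 0.5 mM NADPH, compound in ethanol; preincubated 10 min 37 °C, started with [3H]FPP (0.5 µM), 10 min 37 °C. Stopped with ethanolic KOH, 65 °C 30 min, petroleum ether extract counted by scintillation; triplicates, IC50 from mean.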

Rattus norvegicus [3] = experiment: Decrease in LDL-cholesterol level in Fischer 344 rat plasma at 56 umol/kg, ip after 24 hrs; assay type: functional; parameters: scale not given: the % may be the effect or the level left; summary of the method: as §1
Liver microsomes = experiment: Inhibition of lipid peroxidation in heat-inactivated rat liver microsomes after 45 mins; assay type: functional, Microsome
Summary of the method: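 Heat-inactivated liver microsomes from untreated rats (2.5 mg protein/mL) with 0.2 mM ascorbate in Tris-HCl/KCl (50/150 mM, pH 7.4), compound 10 µM-1 mM in DMSO; started with FeSO4 (10 µM), 37 °C 45 min. TBAR read at 535 vs 600 nm; duplicates; IC50 as mean concentration giving 50% inhibition of peroxidation.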

Row | SMILES | Activity (Rattus norvegicus [1]) | Activity (Rattus norvegicus [2]) | IC50 (Squalene synthase) | Activity (Rattus norvegicus [3]) | IC50 (Liver microsomes)
1 | CN1CC(O)(c2ccc(-c3ccccc3)cc2)OC2CCCCC21 (stereo not given) | 54% | 49% | 36 µM | 51% | 450 µM
2 | CN1CCOC(O)(c2ccc(-c3cccs3)cc2)C1 (stereo not given) | 48% | 38% | 5 µM | 61% | 87 µM
3 | OC1(c2ccc(-c3ccccc3F)cc2)CN2CCCCC2CO1 (stereo not given) | 5% | 15% | 10 µM | 11% | 390 µM
4 | OC1(c2ccc(-c3cccs3)cc2)CN2CCCCC2CO1 (stereo not given) | 43% | 29% | 7 µM | 46% | 174 µM
5 | CN1CCOC(O)(c2ccc(-c3ccc(Br)s3)cc2)C1 (stereo not given) | 43% | 35% | 13 µM | 26% | 51 µM
6 | OC1(c2ccc(-c3ccc(Br)s3)cc2)CN2CCCCC2CO1 (stereo not given) | 36% | 37% | 7 µM | 35% | 164 µM
7 | CN1CCOC(O)(c2ccc(-c3nc4ccccc4s3)cc2)C1 (stereo not given) | 46% | 44% | 2 µM | 53% | 113 µM
8 | CN1CC(O)(c2ccc(-c3nc4ccccc4s3)cc2)OC2CCCCC21 (stereo not given) | 0% | 0% | 6 µM | 24% | 202 µM
9 | CN1CC(O)(c2ccc(-c3cccs3)cc2)OC2CCCCC21 (stereo not given) | 45% | 47% | 10 µM | 46% | 20 µM
10 | OC1(c2ccc(-c3ccc(Cl)cc3)cc2)CN2CCCCC2CO1 (stereo not given) | 44% | 52% | 15 µM | 35% | 178 µM
11 | CN1CCOC(O)(c2ccc(-c3ccc(Br)cc3)cc2)C1 (stereo not given) | 47% | 51% | 6 µM | 36% | 220 µM
12 | OC1(c2ccc(-c3nc4ccccc4s3)cc2)CN2CCCCC2CO1 (stereo not given) | 55% | 46% | 5 µM | 41% | 187 µM
13 | CN1CC(O)(c2ccc(-c3ccccc3F)cc2)OC2CCCCC21 (stereo not given) | 18% | 25% | 42 µM | 47% | 490 µM
14 | OC1(c2ccc(-c3ccc(Br)cc3)cc2)CN2CCCCC2CO1 (stereo not given) | 17% | 17% | 3 µM | 6% | 139 µM
15 | CN1CCOC(O)(c2ccc(-c3ccc(F)cc3)cc2)C1 (stereo not given) | 23% | 18% | 23 µM | 36% | 330 µM
16 | CN1CCOC(O)(c2ccc(-c3ccc(Cl)cc3)cc2)C1 (stereo not given) | 63% | 70% | 9 µM | 57% | 111 µM
17 | CN1CC(O)(c2ccc(-c3ccc(Cl)cc3)cc2)OC2CCCCC21 (stereo not given) | 11% | 41% | 9 µM | 29% | 180 µM
18 | CN1CC(O)(c2ccc(-c3ccc(F)cc3)cc2)OC2CCCCC21 (stereo not given) | 41% | 94% | 28 µM | 33% | 420 µM
19 | OC1(c2ccc(-c3ccc(F)cc3)cc2)CN2CCCCC2CO1 (stereo not given) | 27% | 95% | 10 µM | 11% | 162 µM
20 | CN1CC(O)(c2ccc(-c3ccc(Br)s3)cc2)OC2CCCCC21 (stereo not given) | 35% | 26% | 1 µM | 45% | 160 µM
21 | CN1CCOC(O)(c2ccc(-c3ccccc3F)cc2)C1 (stereo not given) | 67% | 64% | 40 µM | 82% | 182 µM
22 | CN1CC(O)(c2ccc(-c3ccc(Br)cc3)cc2)OC2CCCCC21 (stereo not given) | 23% | 7% | 4 µM | 53% | 200 µM
